# Measurements published in ChEMBL document CHEMBL3352144, “Cytotoxic Spliceostatins from Burkholderia sp. and Their Semisynthetic Analogues” (J Nat Prod, 2014).
# pIC50: −log10 of the molar value.
# Key:
# [1] = test system: BT-474; experiment: Cytotoxicity against human BT474 cells after 4 days by MTS/cell proliferation assay; assay type: functional, cell-based; settings: BT-474, 96 h
# Method in brief: (§1)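 Cells seeded in 96-well plates and dosed next day with 10 concentrations in 3-fold serial dilution, in duplicate. Incubated 4 days at 37 °C/5% CO2. Viability read by MTS or CellTiter-Glo luminescence. IC50 from four-parameter logistic fit.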
# [2] = test system: NCI-N87; experiment: Cytotoxicity against human NCI-N87 cells after 4 days by MTS/cell proliferation assay; assay type: functional, cell-based; settings: NCI-N87, 96 h; method in brief: as §1
# [3] = test system: MDA-MB-468; experiment: Cytotoxicity against human MDA-MB-468 cells after 4 days by MTS/cell proliferation assay; assay type: functional, cell-based; settings: MDA-MB-468, 96 h; method in brief: as §1
# [4] = 1-Octanol-buffer partition coefficient, log D of the compound at pH 7.4 by shake flask method; assay type: physicochemical
# Method in brief: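 Shake-flask partition: 10 mM DMSO stock added to 1-octanol/pH 7.4 phosphate buffer (1:1, mutually presaturated), mixed 15 min at room temperature, centrifuged 1006g 10 min to split phases. Each phase was sampled, diluted and quantified by LC-MS/MS. Run in duplicate, typical CV ~20%.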
# [5] = test system: NCI-H1975; experiment: Cytotoxicity against human NCI-H1975 cells after 4 days by MTS/cell proliferation assay; assay type: functional, cell-based; settings: NCI-H1975, 96 h; method in brief: as §1
# [6] = Cytotoxicity against human MDA-MB-DYT2 cells after 4 days by MTS/cell proliferation assay; assay type: functional, cell-based; settings: 96 h; method in brief: as §1
Compound,pIC50 [1],pIC50 [2],pIC50 [3],logD [4],pIC50 [5],pIC50 [6]
CC(=O)O[C@@H](C)/C=C\C(=O)N[C@@H]1C[C@H](C)[C@H](C/C=C(C)/C=C/[C@@H]2C[C@](O)(CCl)C[C@@H](CC(=O)O)O2)O[C@@H]1C,8.73,9.19,8.87,–,–,–
CC(=O)O[C@@H](C)/C=C\C(=O)N[C@@H]1C[C@H](C)[C@H](C/C=C(C)/C=C/[C@@H]2C[C@]3(CO3)C[C@@H](CC(=O)O)O2)O[C@@H]1C,8.32,8.70,8.47,0.077,8.44,8.04
C=C1C[C@@H](CC(=O)O)O[C@H](/C=C/C(C)=C/C[C@@H]2O[C@H](C)[C@H](NC(=O)/C=C\[C@H](C)OC(C)=O)C[C@@H]2C)C1,–,–,–,–,7.52,–
C=C1C[C@@H](CC(=O)O)O[C@H](/C=C/C(C)=C/C[C@@H]2O[C@H](C)[C@H](NC(=O)/C=C\[C@H](C)OC(C)=O)C[C@@H]2C)[C@H]1O,–,–,–,–,6.02,–
CC(=O)O[C@@H](C)/C=C\C(=O)N[C@@H]1C[C@H](C)[C@H](C/C=C(C)/C=C/[C@@H]2CC(C)=CC(=O)O2)O[C@@H]1C,8.43,8.44,8.81,–,–,8.38
CC(=O)O[C@@H](C)/C=C\C(=O)N[C@@H]1C[C@H](C)[C@H](C/C=C(C)/C=C/C(=O)O)O[C@@H]1C,< 7.00,< 7.00,–,–,–,< 7.00
CC(=O)O[C@@H](C)/C=C\C(=O)N[C@@H]1C[C@H](C)[C@H](C/C=C(C)/C=C/[C@@H]2C[C@](O)(CCl)C[C@@H](CC(=O)OC[C@@]3(O)[C@H](O)[C@@H](/C=C/C(C)=C/C[C@@H]4O[C@H](C)[C@H](NC(=O)/C=C\[C@H](C)OC(C)=O)C[C@@H]4C)O[C@](C)(O)[C@@H]3O)O2)O[C@@H]1C,8.42,8.73,–,–,–,8.51
CC(=O)O[C@@H](C)/C=C\C(=O)N[C@@H]1C[C@H](C)[C@H](C/C=C(C)/C=C/[C@H]2O[C@@H]3CC(=O)O[C@@](CCl)(C3)[C@@H]2O)O[C@@H]1C,–,< 7.00,< 7.00,–,–,< 7.00
COC(=O)C[C@@H]1C[C@@]2(CO2)[C@H](O)[C@@H](/C=C/C(C)=C/C[C@@H]2O[C@H](C)[C@H](NC(=O)/C=C\[C@H](C)OC(C)=O)C[C@@H]2C)O1,9.06,9.11,–,2.23,–,8.90
CCCNC(=O)C[C@@H]1C[C@@]2(CO2)C[C@@H](/C=C/C(C)=C/C[C@@H]2O[C@H](C)[C@H](NC(=O)/C=C\[C@H](C)OC(C)=O)C[C@@H]2C)O1,8.60,8.22,8.77,3.72,8.62,–
CCCNC(=O)C[C@@H]1C[C@@]2(CO2)[C@H](O)[C@@H](/C=C/C(C)=C/C[C@@H]2O[C@H](C)[C@H](NC(=O)/C=C\[C@H](C)OC(C)=O)C[C@@H]2C)O1,9.72,9.19,9.96,2.21,9.55,9.54
CC(=O)O[C@H]1C(=O)[C@@]2(C)[C@H]([C@H](OC(=O)c3ccccc3)[C@]3(O)C[C@H](OC(=O)[C@H](O)[C@@H](NC(=O)c4ccccc4)c4ccccc4)C(C)=C1C3(C)C)[C@]1(OC(C)=O)CO[C@@H]1C[C@@H]2O [PACLITAXEL],8.08,8.12,8.14,–,8.10,8.22
CC(=O)O[C@@H](C)/C=C\C(=O)N[C@@H]1C[C@H](C)[C@H](C/C=C(C)/C=C/[C@H]2O[C@H](CC(=O)O)C[C@@]3(CO3)[C@@H]2O)O[C@@H]1C [THAILANSTATIN A],6.84,7.23,6.85,-0.658,6.49,6.79
CC(=O)O[C@@H](C)/C=C\C(=O)N[C@@H]1C[C@H](C)[C@H](C/C=C(C)/C=C/[C@H]2O[C@H](CC(=O)O)C[C@@](O)(CCl)[C@@H]2O)O[C@@H]1C [THAILANSTATIN B],< 7.00,< 7.00,< 7.00,–,–,–
